Laboratory results published in PubChem BioAssay AID652204 (Vanderbilt Specialized Chemistry Center, 2013).
Active and inactive are the calls of the source. How the calls were made is not given here.

Molecular target: Metabotropic glutamate receptor 4 (Rattus norvegicus) (UniProt P31423)
Assay: mGlu4 modulation of glutamate calcium response, selectivity assay for mGlu5 silent allosteric modulator project, cell-based, rat, CHO, Gqi5, Fluo4 calcium (AID 652204)
Conditions: CHO rmGlu4/Gqi5, Fluo4 calcium mobilization, glutamate CRC
Outline: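 Test system: CHO cells expressing rat mGlu4 together with Gqi5; Medium: HBSS buffer with probenecid 2.5 mM, HEPES 20 mM, pH 7.4; Also added: glutamate 9-point series up to 1 mM; Dosing: 10 µM compound, 1% DMSO; Times: 37 °C 60-min dye-loading, compound 20 s, glutamate 80 s; Detection: Fluo4 calcium-dye fluorescence.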

Chain of Metabotropic glutamate receptor 4 (Rattus norvegicus) (P31423 whole entry, looked up): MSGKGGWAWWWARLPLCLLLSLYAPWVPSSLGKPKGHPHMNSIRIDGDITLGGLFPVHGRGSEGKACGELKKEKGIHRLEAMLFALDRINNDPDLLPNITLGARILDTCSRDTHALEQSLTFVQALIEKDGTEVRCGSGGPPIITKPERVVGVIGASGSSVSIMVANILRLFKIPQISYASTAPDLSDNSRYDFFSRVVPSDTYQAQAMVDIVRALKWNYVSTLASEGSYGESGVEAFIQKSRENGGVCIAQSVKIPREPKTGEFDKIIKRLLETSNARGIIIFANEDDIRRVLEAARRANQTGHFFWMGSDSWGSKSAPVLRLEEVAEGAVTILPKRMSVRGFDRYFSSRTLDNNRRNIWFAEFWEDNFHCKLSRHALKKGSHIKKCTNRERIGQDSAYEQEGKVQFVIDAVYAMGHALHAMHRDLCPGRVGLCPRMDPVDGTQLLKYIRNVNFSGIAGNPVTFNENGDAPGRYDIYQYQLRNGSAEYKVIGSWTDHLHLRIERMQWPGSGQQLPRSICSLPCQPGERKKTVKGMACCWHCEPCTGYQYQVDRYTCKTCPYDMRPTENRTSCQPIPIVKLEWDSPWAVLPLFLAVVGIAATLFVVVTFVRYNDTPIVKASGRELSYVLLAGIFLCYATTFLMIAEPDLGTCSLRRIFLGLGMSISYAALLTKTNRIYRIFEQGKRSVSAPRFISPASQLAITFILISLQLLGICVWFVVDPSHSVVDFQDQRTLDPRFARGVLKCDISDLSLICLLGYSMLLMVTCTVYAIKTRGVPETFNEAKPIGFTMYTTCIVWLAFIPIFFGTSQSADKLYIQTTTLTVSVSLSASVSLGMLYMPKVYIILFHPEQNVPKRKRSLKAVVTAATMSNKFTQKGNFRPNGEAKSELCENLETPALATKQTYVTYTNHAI

## O=C(c1ccc(C#Cc2cccc(F)c2)cn1)N1CC2CC2C1 (configuration not stated)
  glutamate EC50 in presence of 10 uM compound: inactive
Measured here: glutamate EC50 fold shift, at 10 µM
  fold shift: 1.23
